# Results: ChEMBL document CHEMBL4513216, “Probing the Open Global Health Chemical Diversity Library for Multistage-Active Starting Points for Next-Generation Antimalarials” (ACS Infect Dis, 2020)
# Assay: Toxicity liver stage against HepG2, at 10uM
# Format: cell-based
# Set-up: test concentration 10 uM, cell line HepG2-A16-CD81EGFP
# Conditions: human, HepG2-A16-CD81EGFP cells; read-out: INHIBITION
# Outline: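 Uninfected HepG2-A16-CD81EGFP cells, 3 × 10^3 per well, 1536-well, plated on prespotted compound at 10 μM final, parasite-free screening media added to match infected plates; puromycin 10 μM positive, DMSO 0.5% negative; run in parallel with 48 h PbLuc assay at 37 °C, 5% CO2; viability by CellTiter-Glo luminescence, normalized to controls.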
row,SMILES,cytotoxicity at 10 µM
1,O=S1(=O)c2cnccc2OC(COc2ccccc2)CN1CC1CC1 (stereo not given),-1.16%
2,CCOC(=O)[C@H]1[C@@H](O)C(=O)N(C)C12CCN(C(=O)CC(C)C)CC2,-5.12%
3,Cn1ccc2c(C(=O)NCCCN3CCOCC3)cccc21,-0.452%
4,CSCCC(C)(O)CNC(=O)Nc1ccccc1C (stereo not given),-1.44%
5,CCOCC(=O)NCCc1nc(C2CC2)cc(C(F)(F)F)n1,1.01%
6,COC(=O)c1sccc1S(=O)(=O)N1CCC(Oc2cccc(C)n2)CC1,6.48%
7,Cc1cccnc1NC(=O)c1ccc(-n2cncn2)nn1,-1.52%
8,Cc1cccc(CN2C[C@@H](NC(=O)C3CCC3)[C@H]3COC[C@H]32)n1,4.83%
9,O=C(c1ccnnc1)N1C[C@@H]2CN(c3ncccn3)C[C@@H]2C1,7.19%
10,Cn1ncc2c1C(COCC1CC1)CN(Cc1ccncc1)C2 (stereo not given),7.22%
11,CN(C)C(=O)C1OC2(CCN(C(=O)c3ccoc3)CC2)c2ccccc21 (stereo not given),5.63%
12,CCN(CC)C(=O)Cn1c(C)cc2nc(SC)n(CC(C)C)c(=O)c21,-12.8%
13,COC[C@@]12CCO[C@@H]1CCN(C(=O)Cc1ccccc1F)C2,-7.27%
14,CCCN(C(=O)CS(=O)(=O)c1ccccc1)c1cccc(C)c1,2.08%
15,O=C(O)Cn1nc(C2CC2)c2c(-c3ccco3)ccnc21,-3.96%
16,Cn1nc(C(=O)N2CCCC2)c(F)c1NC(=O)Cc1ccccc1,1.41%
17,CCn1nccc1CNC(=O)C1CCCC1,-18.5%
18,Cn1ccc(C(=O)N2CCCC2c2cc[nH]n2)n1 (stereo not given),-1.26%
19,CC(C)C(=O)N1CCC(c2nc3ccccn3c2NC(C)(C)C)CC1,5.86%
20,CC(=O)N1CCC(CCc2ccnc(NC(=O)c3ccccn3)c2)CC1,0.15%
21,O=C(NCc1ccccc1)C1CN(c2ccccn2)CCO1 (stereo not given),-2.44%
22,O=C(CCn1c(C(F)F)cc2cccnc21)NC1CC1,-1.71%

row,SMILES,cytotoxicity at 10 µM
1,Cc1cc(C)nc(C2CCN(C(=O)CCn3nnc4ccccc43)C2)n1 (stereo not given),-0.834%
2,O=C(c1cccc2cccnc12)N1CC[C@@]2(CCCO2)[C@@H](O)C1,-23.8%
3,Cc1nc(C2CCCN2C(=O)Cc2ccc3c(c2)OCO3)nc(O)c1C (stereo not given),-34.9%
4,Nc1cncc(C(=O)N2Cc3ccccc3OC3(CCOCC3)C2)c1,11.9%
5,CC(=O)N1CCC(c2nccnc2Nc2ncc(C)s2)CC1,10.1%
6,O=C(Cc1ccsc1)N1CCOC(c2nc(-c3ncccn3)no2)C1 (stereo not given),-7.83%
7,CNc1ncc(CN2CCC(c3nnsc3S(C)(=O)=O)CC2)cn1,-0.085%
8,COc1ccc(CN2CCC(c3cc(O)nc(C)n3)C2)c(F)c1 (stereo not given),0.442%
9,Cc1nc(C2CCN(S(=O)(=O)c3ccc(Cl)cc3)CC2)n[nH]1,10.6%
10,Cc1oc(-c2ccco2)nc1CN1CCc2cnc(C(C)C)nc2C1,0.0371%
11,CSc1c[nH]nc1NS(=O)(=O)c1cc(F)ccc1Cl,-7.23%
12,Cc1cnn(CC(C)Nc2nc3ccccc3o2)c1 (stereo not given),-9.49%
13,c1cc(NCc2ccsc2)cc(-c2nnc[nH]2)c1,-54.5%
14,CC(C)N(C(=O)Cn1cc(Cl)cn1)c1ccccc1,-1.18%
15,COc1cccnc1NC(=O)COC1CCCC1,8.06%
16,N#CCCN(Cc1cccnc1)C(=O)c1ccn(-c2ccccc2)n1,13.9%
17,Cc1nc(C)c(S(=O)(=O)NC(=O)c2ccsc2)s1,-6.85%
18,CCCc1noc(C(C)S(=O)(=O)Cc2nc(C3CC3)no2)n1 (stereo not given),-9.02%
19,Cc1oc(NC(=O)C(C)N2CCN(CCO)CC2)c(C#N)c1C (stereo not given),-13.6%
20,CCCn1cc(NC2CCSCC2)cn1,-1.88%
21,CCOC(=O)N1CCN(C(=O)C2CC(=O)N(c3ccccc3Br)C2)CC1 (stereo not given),-7.22%
22,Cc1nnc(CN(C)C2CCN(CCc3cccs3)C2)n1C (stereo not given),-3.67%

row,SMILES,cytotoxicity at 10 µM
1,CNS(=O)(=O)CC1CCCN1C(=O)c1ccc2cc[nH]c2c1 (stereo not given),-0.651%
2,O=c1c2cccnc2cnn1CC(O)c1ccc(Br)cc1 (stereo not given),-2.59%
3,CCc1noc(CS(=O)(=O)CC=C(C)C)n1,5.41%
4,O=S(=O)(NCc1cccnc1OC1CCCC1)N1CCCCC1,-3.82%
5,Cc1nc2n(n1)CC(NCC(=O)N(C)Cc1cccs1)CC2 (stereo not given),-0.189%
6,CNC(=O)C(C)(C)CNC(=O)Nc1ccncc1C,-12.1%
7,O=C1CC(N(C(=O)CCc2cc(F)ccc2F)C2CC2)C(=O)N1 (stereo not given),3.62%
8,COCc1cc(N(CC(F)F)C2CC2)n2ncnc2n1,-3.94%
9,Cc1ccc(-c2nnc(C(C)N3CCc4cncnc4C3)o2)cc1 (stereo not given),0.776%
10,Cc1nc(CN(C)c2cc(N3CCCC3CO)ncn2)cs1 (stereo not given),4.53%
11,Cn1cc(CNc2cnn(CC3CCCO3)c2)c(-c2ccncc2)n1 (stereo not given),4.4%
12,COc1ccc(CNC2CCN(c3ccccc3)C2)c(OC)c1OC (stereo not given),7.49%
13,CC(C)C(C(=O)N1CCCN(Cc2cnn(C)c2)CC1)n1cncn1 (stereo not given),-4.52%
14,CO[C@H]1CO[C@@]2(CCCN(C(=O)C3CC=CC3)C2)C1,-98.6%
15,Cc1cc(C(=O)N2CCC[C@]3(C[C@@H](OCC4CC4)CO3)C2)no1,-78.9%
16,Cc1csc2ncc(-c3ccnc(N4CCCC[C@@H]4CO)n3)c(=O)n12,9.12%
17,O=C(c1cnc(-c2cccnc2)nc1)N1CCC(c2ccncc2)CC1,-13.7%
18,CCCc1nnc2sc(C3CCN(CC)CC3)nn12,4.6%
19,Cc1ccccc1CN1CCN(C(=O)CCn2ccccc2=O)CC1,3.57%
20,Cn1c(CN2CCCC(Cn3cc(CCO)nn3)C2)cc2ccccc21 (stereo not given),-0.849%
21,Cn1cc(Cl)c(CN2CCCC(Cn3cc(CO)nn3)C2)n1 (stereo not given),1.18%
22,CCc1ncc(C(=O)N(C)C(C)c2ccc3c(c2)OCCO3)cn1 (stereo not given),-2.96%

row,SMILES,cytotoxicity at 10 µM
1,CCn1c(C2CCN(C(=O)c3cc(CC(C)C)on3)CC2)nn(C)c1=O,-3.89%
2,CC(C)Oc1ccc2c(NC(=O)[C@H](C)O)nn(CC(F)(F)F)c2c1,-4.87%
3,OC1CCCN(CCNc2ncc(Cl)cc2F)C1 (stereo not given),8.81%
4,CCc1nc(C)sc1CN1CC[C@@](O)(CCOC)[C@H](C)C1,-1.18%
5,Cc1ccc(F)c(C(=O)N2C[C@@H](C(=O)O)[C@H](c3ccncc3)C2)c1Cl,-2.37%
6,CCCN1CCN(C(=O)c2ccnc(N)c2)[C@H]2CS(=O)(=O)C[C@H]21,2.77%
7,Cc1c(C(=O)N(C)c2ccccc2)cccc1N(C)S(C)(=O)=O,6.36%
8,COc1ccc(CNC(=O)CCN2CCOC(C(F)(F)F)C2)cc1 (stereo not given),4.3%
9,CCC(Oc1ccc(N(C)S(C)(=O)=O)cc1)C(=O)N(C)C (stereo not given),-4.97%
10,Cc1ncccc1OC1(C(=O)NCCCN2CCOCC2)CCNCC1,-10.8%
11,CC(C)C(=O)N1CCN(C(=O)c2cc(C(C)C)on2)[C@H]2CS(=O)(=O)C[C@H]21,-19%
12,CCc1cc(O)nc(C2CCCN2C(=O)c2cccnc2)n1 (stereo not given),-1.54%
13,Cc1ncc2c(n1)CN(Cc1nnc(-c3ccccc3)o1)CC2,-9.77%
14,Cc1nc(C)n(CC2CN(Cc3cscn3)CCO2)n1 (stereo not given),-4.22%
15,COCCNC(=O)Nc1ccc(-n2cncn2)c(C(F)(F)F)c1,-5.92%
16,Fc1ccc(-c2cnc(CN3CCn4c(nnc4C4CC4)C3)o2)cc1,-13.4%
17,CN(C)C(=O)CS(=O)(=O)Cc1cc(Cl)c2c(c1)OCCCO2,-5.08%
18,COc1ccc(OCCCNC(=O)NCc2csc(C)n2)cc1,-7.54%
19,CCc1cccc(N2CCC(NC(=O)c3ccc(=O)[nH]n3)CC2)c1,5.8%
20,CNC(=O)NC(=O)Cn1cc(-c2ccccc2)cn1,3.37%
21,CCc1nccn1C1CCCN(C(=O)Cc2cn3ccccc3n2)C1 (stereo not given),-2.72%
22,Cc1cnn(CC2CCCN2C(=O)c2nccc3ccccc23)c1 (stereo not given),-2.14%

row,SMILES,cytotoxicity at 10 µM
1,CNS(=O)(=O)c1ccc(CNC(=O)NCC2CCOC2)cc1 (stereo not given),-2.65%
2,COCC1CN(Cc2ccsc2)Cc2nn(C)cc21 (stereo not given),5.15%
3,CN1CCO[C@@H]2CN(S(=O)(=O)c3ccccc3F)CC[C@@H]2C1,1.35%
4,CNC(=O)[C@H]1C[C@@H]2CN(Cc3c(C)noc3C)C[C@@H]2N1C(C)=O,-108%
5,COc1cccc(CN2CCCC(c3nn(C)c4nccnc34)C2)c1 (stereo not given),-11.2%
6,CNC(=O)[C@H]1C[C@@H]2CCN(c3nnc(C)s3)C[C@@H]2O1,-75.7%
7,O=C(Nc1cccc(CNCc2ccsc2)c1)C1CC1,-10.7%
8,OCCN1CC2(CCN(c3ccccc3)C2)C1,0.234%
9,O=C1N(CC2CC2)CCC12CCN(CC1CC1)CC2,7.07%
10,CC(C)c1nn(C)c(N(C)C)c1CNCc1cccc(CN(C)C)c1,-4.22%
11,COc1cc(CNCC(O)c2ccc(C)cc2)cc2c1OCCO2 (stereo not given),-6.61%
12,c1cncc(COC[C@@H]2CCC[C@]23CNCCO3)c1,-96.1%
13,CN(C)CC(=O)N1CCOC2(CCCN(c3ncccc3F)C2)C1 (stereo not given),-9.84%
14,OCCOCc1ncn2c1CN(Cc1cccs1)CCC2,-82.9%
15,O=C(O)CC1CN(Cc2ccccc2)CCO1 (stereo not given),6.54%
16,O=C([C@H]1C[C@H]2OCC[C@H]2N(C(=O)c2ccccn2)C1)N1CCCCO1,13.1%
17,Cc1cc(CN2C[C@@H]3COC[C@H](C(=O)N4CCCCO4)[C@@H]3C2)no1,-77.9%
18,COCC1CC2(CCN(Cc3cccnc3)CC2)CN1c1ncccn1 (stereo not given),3.71%
19,CC1c2ncc(COCC3CC3)n2CCN1C (stereo not given),7.83%
20,COc1ccccc1CCNC(=O)C1CCC(Cn2cnnn2)CC1 (stereo not given),1.61%
21,Cc1cc(C)cc(N2CCN(C(=O)CCN3C[C@H]4CC[C@@H]3C4)CC2=O)c1,-4.76%
22,C=c1ncsc1=C1NN=C(C2CCCN2C(=O)CCn2ccc(C)n2)O1 (stereo not given),1.66%
